SENP8 block-1 = SENP8 protease inhibitors, primary screen, biochemical, luminescence; Sentrin-specific protease 8 (Homo sapiens), Q96LD8; purified SENP8, Z-RLRGG-aminoluciferin cleavage; inhibition, % at 10 µM; 1.2% of 330,000 active; in the data active = inhibition above about 50%
SENP7 block = SENP7 protease inhibitors, primary screen, biochemical, luminescence, uHTS. Sentrin-specific protease 7 (Homo sapiens), Q9BQF6. recombinant SENP7, Z-RLRGG-aminoluciferin luminescence, 40 min. inhibition, % at 5 µM. 1.5% of 330,000 active. AID 434973, 2010;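 active = inhibition above about 50% at the single test dose, limit read from the data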;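 note: plate controls were DMSO with enzyme for no effect and no enzyme buffer wells for full effect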
SENP8 block-2 = human SENP8 protease inhibitors, primary screen, biochemical, fluorescence, Nedd8 protein substrate, uHTS | inhibition, % at 20 µM | recombinant SENP8 | 0.64% of 360,000 active | Sentrin-specific protease 8 (Homo sapiens), Q96LD8; in the data active = inhibition mostly above about 40%, no sharp cut-off; inactive = mostly below about 27%
Apaf-1 inh = inhibitors of human Apaf-1 apoptosome, primary screen, biochemical, DEVD-Rh110 fluorescence, uHTS | Apoptotic protease-activating factor 1 (Homo sapiens), O14727 | reconstituted apoptosome caspase-3 activity | inhibition, % at 20 µM | 0.71% of 330,000 active; active = inhibition of at least 40% at 20 µM;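 note: plate controls were DMSO wells for no effect and DEVD-CHO caspase inhibitor wells for full effect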
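Material: reconstituted apoptosome with Apaf-1, cytochrome c, caspase-9, procaspase-3, dATP. Technique: Rh110 fluorescence intensity. Buffer or medium: pH 7.5 Hepes buffer with CHAPS, BSA, DTT. Times: 30 min plus 50 min, RT.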
SENP6 inh = SENP6 protease inhibitors, primary screen, biochemical, luminescence, uHTS; Sentrin-specific protease 6 (Homo sapiens), Q9GZR1; Recombinant SENP6 catalytic domain, aminoluciferin luminescence; inhibition, % at 10 µM; 1.8% of 330,000 active;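 active = inhibition above about 50% at the single tested dose, limit read from the data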;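 note: plate controls were DMSO wells with enzyme for no effect and DMSO wells lacking enzyme for full effect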
Target sequence (Q9GZR1 628-1112 limits assumed): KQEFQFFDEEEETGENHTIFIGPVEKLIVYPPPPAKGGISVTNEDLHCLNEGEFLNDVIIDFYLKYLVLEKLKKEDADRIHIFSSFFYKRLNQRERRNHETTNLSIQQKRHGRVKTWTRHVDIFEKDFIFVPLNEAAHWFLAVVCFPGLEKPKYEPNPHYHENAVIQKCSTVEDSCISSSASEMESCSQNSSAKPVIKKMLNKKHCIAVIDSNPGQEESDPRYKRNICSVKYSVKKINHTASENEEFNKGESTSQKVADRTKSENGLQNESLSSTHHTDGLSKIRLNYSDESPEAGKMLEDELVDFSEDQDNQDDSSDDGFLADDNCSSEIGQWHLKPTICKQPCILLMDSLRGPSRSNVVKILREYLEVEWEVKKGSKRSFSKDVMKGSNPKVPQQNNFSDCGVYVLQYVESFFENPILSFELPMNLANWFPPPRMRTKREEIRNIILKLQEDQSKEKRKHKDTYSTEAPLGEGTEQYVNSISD
UBC13 inh = UBC13 polyubiquitin chain formation inhibitors, primary screen, biochemical, TR-FRET, uHTS; Ubiquitin-conjugating enzyme E2 N (Homo sapiens), P61088; inhibition, % at 20 µM; 0.47% of 330,000 active; in the data active = inhibition above about 45%, passing the limit was not always enough
SENP8 conf = human SENP8 protease inhibitors, confirmation, biochemical, Nedd8 protein substrate, single concentration; 15% of 1,400 active; purified SENP8, Nedd8-AMC/pro-Nedd8 cleavage fluorescence, 30 min; inhibition, % at 25 µM; AID 624319, 2012; shares compounds with SENP8 block-2; in the data active = inhibition mostly above about 39%, no sharp cut-off; inactive = mostly below about 34%
Active calls of the source: *. The list is not random: actives were taken first. Their share in the collection is about 3%.

Results for CC1CCN(c2ccc(-c3ccc(NC(=O)C(F)(F)F)cc3)nn2)CC1 ?
SENP8 block-1: 3; SENP7 block: 2; SENP8 block-2: -56; Apaf-1 inh: 4; SENP6 inh: -5; UBC13 inh: 0

How did CCOC(=O)N1CCC(c2cc(=O)n3[nH]cc(C(=O)OC)c3n2)CC1 do in these assays?
SENP8 block-1: -9; SENP7 block: -3; SENP8 block-2: 4; Apaf-1 inh: 10; SENP6 inh: 1; UBC13 inh: 1

How did CC1=C(C(=O)N(C(C)C)C(C)C)CC(CC(=O)NCCN2CCOCC2)C(=O)N1Cc1ccccc1 (centres undefined) do in these assays?
SENP8 block-2: -19

Results for O=[N+]([O-])c1cc(Cl)ccc1NCCNS(=O)(=O)c1ccccc1 ?
SENP8 block-1: 7; SENP7 block: 0; SENP8 block-2: 43*; Apaf-1 inh: 6; SENP6 inh: 5; UBC13 inh: -56; SENP8 conf: 17

Results for O=C(Nc1ccc(S(=O)(=O)N2CCCC2)cc1)c1cccc(OC(F)F)c1 ?
SENP8 block-1: 0; SENP7 block: -1; SENP8 block-2: -2; Apaf-1 inh: 10; SENP6 inh: -2; UBC13 inh: -2

How did O=C(/C=C/NNC(=O)c1ccc(Cl)cc1)c1ccccc1 do in these assays?
SENP8 block-1: -9; SENP7 block: -8; SENP8 block-2: 39*; Apaf-1 inh: 23; SENP6 inh: -1; UBC13 inh: -24; SENP8 conf: 32

How did O=C(CS(=O)(=O)Cc1ccccc1)N1CCc2ccccc2C1 do in these assays?
SENP8 block-1: -3; SENP7 block: -10; SENP8 block-2: 50*; Apaf-1 inh: 21; SENP6 inh: 6; UBC13 inh: -4; SENP8 conf: 76*

Results for COc1ccc(NC(=O)C2CC(=O)OC23CCOC(C)(C)C3)cc1 (centres undefined) ?
SENP8 block-1: 6; SENP7 block: 0; SENP8 block-2: 42*; Apaf-1 inh: -9; SENP6 inh: -11; UBC13 inh: 6; SENP8 conf: 10

Results for COc1cccc(CNC(=O)CN2C(=O)CC(c3ccccc3)=Nc3ccccc32)c1 ?
SENP8 block-1: -14; SENP7 block: -3; SENP8 block-2: 14; Apaf-1 inh: 3; SENP6 inh: -4; UBC13 inh: -1

How did CNc1nc(-c2ccc([N+](=O)[O-])cc2)cs1 do in these assays?
SENP8 block-1: -4; SENP7 block: 10; SENP8 block-2: 38; Apaf-1 inh: 1; SENP6 inh: 1; UBC13 inh: -11

What do the screens show for `O=C1c2cccnc2-c2ncccc21`?
SENP8 block-1: -7; SENP7 block: 2; SENP8 block-2: 40; Apaf-1 inh: 10; SENP6 inh: 9; UBC13 inh: -6

How did O=C(Nc1c(-c2ccccc2)[nH][nH]c1=O)c1ccc(Br)cc1 do in these assays?
SENP8 block-2: 58*; SENP8 conf: 22

How did CN(N=Cc1ccccc1)C(=S)Nc1ccccc1 do in these assays?
SENP8 block-2: 43*; SENP8 conf: 19

How did COc1ccc(-c2nnc(NC(=O)c3c(OC)cccc3OC)s2)cc1 do in these assays?
SENP8 block-1: -1; SENP7 block: -9; SENP8 block-2: -231; Apaf-1 inh: -8; SENP6 inh: 12; UBC13 inh: -1

What do the screens show for `Cc1ccccc1Nc1ncc(C#N)c(N)n1`?
SENP8 block-1: -17; SENP7 block: -12; SENP8 block-2: 6; Apaf-1 inh: 4; SENP6 inh: -10; UBC13 inh: 0

What do the screens show for `C=CCNC(=O)c1ccc(-c2nc(-c3ccc(Cl)c(Cl)c3)cs2)cc1`?
SENP8 block-1: -5; SENP7 block: 0; SENP8 block-2: -200; Apaf-1 inh: -14; SENP6 inh: 6; UBC13 inh: 3

Results for NS(=O)(=O)c1ccc(N/N=C/c2cn(-c3ccccc3)nc2-c2ccccc2)c([N+](=O)[O-])c1 ?
SENP8 block-1: 2; SENP7 block: -3; SENP8 block-2: 54*; Apaf-1 inh: -25; SENP6 inh: 15; UBC13 inh: -64; SENP8 conf: 6

Results for CCOc1ccc(N2C(=O)Cc3ccccc3C2=O)cc1 ?
SENP8 block-1: 3; SENP7 block: 19; SENP8 block-2: 75*; Apaf-1 inh: 9; SENP6 inh: 32; UBC13 inh: -1; SENP8 conf: 26

Results for Cc1cc2c3c(c1)C(C)CC(C)(C)N3C(=O)C2=O (centres undefined) ?
SENP8 block-1: 9; SENP7 block: -6; SENP8 block-2: 9; Apaf-1 inh: 2; SENP6 inh: -9; UBC13 inh: -29

Results for COC/C=C/C1=CC2=CC(=O)C(C)(OC(=O)c3cnc4ccccc4n3)C(=O)C2=CN1C1CC1 (centres undefined) ?
SENP8 block-1: -4; SENP7 block: 4; SENP8 block-2: 52*; Apaf-1 inh: 33; SENP6 inh: 20; UBC13 inh: -74; SENP8 conf: 53*

Results for O=[N+]([O-])c1ccc(/C=[N+](\[O-])CCO)o1 ?
SENP8 block-1: 5; SENP7 block: -2; SENP8 block-2: 45*; Apaf-1 inh: 7; SENP6 inh: 7; UBC13 inh: -8; SENP8 conf: 18

How did CC(C(=O)NCCN1CCOCC1)(c1ccccc1)c1ccccc1 do in these assays?
SENP8 block-1: -4; SENP7 block: 0; SENP8 block-2: 67*; Apaf-1 inh: -24; SENP6 inh: -17; UBC13 inh: -2; SENP8 conf: 6
